Converted amounts (≈) assume the structure as drawn.
Legend:
[1] = test system: P388; assay: Log of the tumor cell population at the end of treatment at 100 mg/kg (ip) against P388 Lymphocytic Leukemia in mice; assay type: functional, Mus musculus
[2] = test system: P388; assay: Median survival time of test animals compared to controls at 25 mg/kg (ip) against P388 Lymphocytic Leukemia in mice; assay type: functional, Mus musculus
Outline: (§1)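 P388 leukemia cells were inoculated ip into male CDF1 mice. Treatment began 24 h later, given ip as five daily doses, either as a Klucel (hydroxypropylcellulose) suspension or as an aqueous solution. Acute toxicity was assessed on day 5 and results were read on day 30. The value is median survival of treated versus control mice, as % T/C.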

[3] = Half life was determined
[4] = test system: P388; assay: Median survival time of test animals compared to controls at 100 mg/kg (ip) against P388 Lymphocytic Leukemia in mice; assay type: functional, Mus musculus; outline: as §1
[5] = test system: P388; assay: Weight difference at 100 mg/kg (ip)against P388 Lymphocytic Leukemia in mice; assay type: functional, Mus musculus
Outline: (§2)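 Male CDF1 mice given 6×10^6 leukemia cells ip. Five daily ip doses beginning 24 h later, as Klucel suspension or aqueous solution. Acute toxicity on day 5; survival assessed on day 30. Weight difference reported as treated minus control (g).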

[6] = test system: P388; assay: Median survival time of test animals compared to controls at 50 mg/kg (ip) against P388 Lymphocytic Leukemia in mice; assay type: functional, Mus musculus; outline: as §1
[7] = test system: P388; assay: Weight difference at 12.5 mg/kg (ip)against P388 Lymphocytic Leukemia in mice; assay type: functional, Mus musculus
Outline: (§3)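 P388 leukemia cells inoculated ip into male CDF1 mice; ip treatment started 24 h later, five daily doses, as Klucel (hydroxypropylcellulose) suspension or aqueous solution. Acute toxicity on day 5. Day-30 median survival of treated versus control mice expressed as % T/C. Weight difference is treated minus control, in grams.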

[8] = test system: P388; assay: Median survival time of test animals compared to controls at 12.5 mg/kg (ip) against P388 Lymphocytic Leukemia in mice; assay type: functional, Mus musculus; outline: as §3
[9] = test system: P388; assay: Weight difference at 25 mg/kg (ip)against P388 Lymphocytic Leukemia in mice; assay type: functional, Mus musculus; outline: as §2
[10] = test system: P388; assay: Log of the tumor cell population at the end of treatment at 50 mg/kg (ip) against P388 Lymphocytic Leukemia in mice; assay type: functional, Mus musculus
[11] = test system: P388; assay: Log of the tumor cell population at the end of treatment at 12.5 mg/kg (ip) against P388 Lymphocytic Leukemia in mice; assay type: functional, Mus musculus
[12] = test system: P388; assay: Log of the tumor cell population at the end of treatment at 25 mg/kg (ip) against P388 Lymphocytic Leukemia in mice; assay type: functional, Mus musculus
[13] = Water solubility of the compound; assay type: ADME; details: read-out: S
Outline: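 Excess bis(carbamate) (30-60 mg) in 2 mL distilled water, vortexed 10 min, filtered through Teflon wool and diluted. UV absorbance read at 291 nm. Concentration from a linear Beer's law calibration made with a salt standard (r = 0.998).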

[14] = test system: P388; assay: Weight difference at 50 mg/kg (ip)against P388 Lymphocytic Leukemia in mice; assay type: functional, Mus musculus; outline: as §2
[15] = test system: B16; assay: No. of cures on day 60 at 80 mg/kg (ip) against B16 melanocarcinoma in mice; assay type: functional, Mus musculus
Outline: (§4)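 Female BDF1 mice given ip 0.5 mL of tumor brei (1.0 g tissue per 10 mL). Nine daily ip doses beginning 24 h later, as Klucel suspensions or a water/Tween-80 suspension. Acute toxicity scored day 5; survival read day 60. Cures counted per 10-animal group at day 60; weight difference reported as treated minus control (g).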

[16] = test system: P388; assay: Log of the tumor cell population at the end of treatment at 80 mg/kg (ip) against P388 Lymphocytic Leukemia in mice; assay type: functional, Mus musculus
[17] = test system: P388; assay: Median survival time of test animals compared to controls at 5 mg/kg (ip) against P388 Lymphocytic Leukemia in mice; assay type: functional, Mus musculus
Outline: (§5)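 P388 leukemia cells were given ip to male CDF1 mice. Dosing started 24 h later: nine daily ip doses given as suspensions in Klucel (hydroxypropylcellulose) or in water. Toxicity day was day 5 and evaluation was on day 30. The value is % T/C of median survival time against untreated controls, with a parallel positive-control arm.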

[18] = test system: B16; assay: No. of cures on day 60 at 20 mg/kg (ip) against B16 melanocarcinoma in mice; assay type: functional, Mus musculus; outline: as §4
[19] = test system: B16; assay: Weight difference at 10 mg/kg (ip)against B16 melanocarcinoma in mice; assay type: functional, Mus musculus; outline: as §4
[20] = test system: B16; assay: Median survival time of test animals compared to controls at 40 mg/kg (ip) against B16 melanocarcinoma in mice; assay type: functional, Mus musculus
Outline: (§6)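 Female BDF1 mice received B16 tumor brei ip (0.5 mL of 1.0 g tissue per 10 mL). From 24 h later they got nine daily ip doses, suspended in Klucel or water/Tween-80. Acute toxicity was assessed on day 5 and survival was evaluated on day 60. The value is median survival as % T/C, with 10 mice per group and a positive control run in parallel.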

[21] = test system: P388; assay: Median survival time of test animals compared to controls at 10 mg/kg (ip) against P388 Lymphocytic Leukemia in mice; assay type: functional, Mus musculus; outline: as §5
[22] = test system: P388; assay: Weight difference at 5 mg/kg (ip)against P388 Lymphocytic Leukemia in mice; assay type: functional, Mus musculus
Outline: (§7)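 Male CDF1 mice inoculated ip with P388 leukemia cells. Nine daily ip doses beginning 24 h later, as suspensions in Klucel or water. Acute toxicity evaluated day 5. Weight difference reported as treated minus control (g).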

[23] = test system: B16; assay: Weight difference at 40 mg/kg (ip)against B16 melanocarcinoma in mice; assay type: functional, Mus musculus; outline: as §4
[24] = test system: P388; assay: Weight difference at 80 mg/kg (ip)against P388 Lymphocytic Leukemia in mice; assay type: functional, Mus musculus; outline: as §7
[25] = test system: P388; assay: Log of the tumor cell population at the end of treatment at 10 mg/kg (ip) against P388 Lymphocytic Leukemia in mice; assay type: functional, Mus musculus
[26] = test system: B16; assay: Median survival time of test animals compared to controls at 20 mg/kg (ip) against B16 melanocarcinoma in mice; assay type: functional, Mus musculus; outline: as §6
[27] = test system: P388; assay: Median survival time of test animals compared to controls at 80 mg/kg (ip) against P388 Lymphocytic Leukemia in mice; assay type: functional, Mus musculus; outline: as §5
[28] = test system: B16; assay: Weight difference at 5 mg/kg (ip)against B16 melanocarcinoma in mice; assay type: functional, Mus musculus; outline: as §4
[29] = test system: B16; assay: Median survival time of test animals compared to controls at 5 mg/kg (ip) against B16 melanocarcinoma in mice; assay type: functional, Mus musculus; outline: as §6
[30] = test system: P388; assay: Weight difference at 20 mg/kg (ip)against P388 Lymphocytic Leukemia in mice; assay type: functional, Mus musculus; outline: as §7
[31] = test system: P388; assay: Median survival time of test animals compared to controls at 20 mg/kg (ip) against P388 Lymphocytic Leukemia in mice; assay type: functional, Mus musculus; outline: as §5
[32] = test system: B16; assay: Median survival time of test animals compared to controls at 80 mg/kg (ip) against B16 melanocarcinoma in mice; assay type: functional, Mus musculus; outline: as §6
[33] = test system: B16; assay: No. of cures on day 60 at 5 mg/kg (ip) against B16 melanocarcinoma in mice; assay type: functional, Mus musculus; outline: as §4
[34] = test system: P388; assay: Log of the tumor cell population at the end of treatment at 20 mg/kg (ip) against P388 Lymphocytic Leukemia in mice; assay type: functional, Mus musculus
[35] = test system: P388; assay: Log of the tumor cell population at the end of treatment at 40 mg/kg (ip) against P388 Lymphocytic Leukemia in mice; assay type: functional, Mus musculus
[36] = test system: P388; assay: Median survival time of test animals compared to controls at 2.5 mg/kg (ip) against P388 Lymphocytic Leukemia in mice; assay type: functional, Mus musculus
Outline: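 P388 leukemia cells given ip to male CDF1 mice; ip dosing began 24 h later, nine daily doses, as suspensions in Klucel (hydroxypropylcellulose) or water. Acute toxicity checked on day 5. Survival read on day 30 as median survival time of treated versus control mice (% T/C). Weight difference is treated minus control, in grams.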

[37] = test system: P388; assay: Weight difference at 10 mg/kg (ip)against P388 Lymphocytic Leukemia in mice; assay type: functional, Mus musculus; outline: as §7
[38] = test system: B16; assay: Weight difference at 20 mg/kg (ip)against B16 melanocarcinoma in mice; assay type: functional, Mus musculus; outline: as §4
[39] = test system: B16; assay: Median survival time of test animals compared to controls at 10 mg/kg (ip) against B16 melanocarcinoma in mice; assay type: functional, Mus musculus; outline: as §6
[40] = test system: P388; assay: Log of the tumor cell population at the end of treatment at 5 mg/kg (ip) against P388 Lymphocytic Leukemia in mice; assay type: functional, Mus musculus
[41] = test system: P388; assay: Weight difference at 40 mg/kg (ip)against P388 Lymphocytic Leukemia in mice; assay type: functional, Mus musculus; outline: as §7
[42] = test system: P388; assay: Weight difference at 2.5 mg/kg (ip)against P388 Lymphocytic Leukemia in mice; assay type: functional, Mus musculus; outline: as §7
[43] = test system: B16; assay: No. of cures on day 60 at 40 mg/kg (ip) against B16 melanocarcinoma in mice; assay type: functional, Mus musculus; outline: as §4
[44] = test system: B16; assay: No. of cures on day 60 at 10 mg/kg (ip) against B16 melanocarcinoma in mice; assay type: functional, Mus musculus; outline: as §4
[45] = test system: P388; assay: Median survival time of test animals compared to controls at 40 mg/kg (ip) against P388 Lymphocytic Leukemia in mice; assay type: functional, Mus musculus; outline: as §5
[46] = test system: B16; assay: Weight difference at 80 mg/kg (ip) against B16 melanocarcinoma in mice; assay type: functional, Mus musculus; outline: as §4

Structure (SMILES): CC(C)NC(=O)OCc1c(COC(=O)NC(C)C)c(-c2ccc(Cl)c(Cl)c2)n2c1CC(OC(=O)CCC(=O)O)C2.CN(C)c1ccncc1 (centres undefined)
- Log cell kill [1]: -1.08
- T/C [2]: 107%
- half-life [3]: 2.55 h
- T/C [4]: 125%
- Weight change [5]: -1.8 g
- T/C [6]: 111%
- Weight change [7]: -1.3 g
- T/C [8]: 106%
- Weight change [9]: -1.2 g
- Log cell kill [10]: -1.39
- Log cell kill [11]: -1.45
- Log cell kill [12]: -1.44
- solubility [13]: 30 mM
- Weight change [14]: -2.2 g

Structure (SMILES): CC(C)NC(=O)OCc1c(COC(=O)NC(C)C)c(-c2ccc(Cl)c(Cl)c2)n2c1CC(OC(=O)CN(C)C)C2 (centres undefined)
- Cures [15]: 0
- Log cell kill [16]: -1.84
- T/C [17]: 117%
- Cures [18]: 0
- Weight change [19]: 0.2 T-C
- T/C [20]: 174%
- T/C [21]: 128%
- Weight change [22]: -1.3 g
- Weight change [23]: -0.8 g
- Weight change [24]: -3.4 g
- Log cell kill [25]: -1.61
- T/C [26]: 152%
- T/C [27]: 110%
- Weight change [28]: 0.2 g
- half-life [3]: 4.13 h
- T/C [29]: 106%
- Weight change [30]: -1.9 g
- T/C [31]: 146%
- T/C [32]: <100%
- Cures [33]: 0
- Log cell kill [34]: -1.37
- Log cell kill [35]: -1.41
- Log cell kill [36]: -1.96
- T/C [36]: 101%
- Weight change [37]: -2 g
- Weight change [38]: 0.5 g
- T/C [39]: 152%
- Log cell kill [40]: -1.76
- Weight change [41]: -3.1 g
- Weight change [42]: 0.1 g
- Cures [43]: 1
- Cures [44]: 0
- T/C [45]: 144%
- solubility [13]: 0.0196 mM (≈ 11.4 µg/mL)
- Weight change [46]: -1.5 g
